Screening results: PubChem, several laboratories
An excerpt weighted towards active compounds, which were near 11% of everything screened.
D1 mod – allosteric modulators of human D1 dopamine receptor. P21728. AID 641. 5.9% of 58,000 active. HEK293 D1, CRE-luciferase, dopamine EC30 potentiation; actives deviate in either direction. B-score at 10 µM;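 active = luminescence count or its row- and column-corrected plate score outside the 99.7% band of the plate's sample wells, on either side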
M1 antag – blocks the rat M1 muscarinic receptor response to acetylcholine. CHO-M1 cells, Fluo-4 calcium, ACh EC80 antagonist mode; stronger effect = lower value. P08482. B-score at 10 µM. 3.4% of 64,000 active. AID 628;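 active = calcium fluorescence response, raw or row-and-column corrected B-score, differing from the plate sample mean either way at a set confidence level, mostly lower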
SF1 activator – activators of human nuclear receptor SF-1 | 1.9% of 65,000 active | activation, % at 10 µM | AID 522 | CHO-K1 Gal4-SF-1 LBD luciferase reporter; % increase over DMSO SF-1-specific signal | Q13285;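 active = activation above the mean activation of all tested compounds plus 3 SD, cut at about 50% in these data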
Target sequence (Q13285 whole entry, looked up, the tested form may be a part): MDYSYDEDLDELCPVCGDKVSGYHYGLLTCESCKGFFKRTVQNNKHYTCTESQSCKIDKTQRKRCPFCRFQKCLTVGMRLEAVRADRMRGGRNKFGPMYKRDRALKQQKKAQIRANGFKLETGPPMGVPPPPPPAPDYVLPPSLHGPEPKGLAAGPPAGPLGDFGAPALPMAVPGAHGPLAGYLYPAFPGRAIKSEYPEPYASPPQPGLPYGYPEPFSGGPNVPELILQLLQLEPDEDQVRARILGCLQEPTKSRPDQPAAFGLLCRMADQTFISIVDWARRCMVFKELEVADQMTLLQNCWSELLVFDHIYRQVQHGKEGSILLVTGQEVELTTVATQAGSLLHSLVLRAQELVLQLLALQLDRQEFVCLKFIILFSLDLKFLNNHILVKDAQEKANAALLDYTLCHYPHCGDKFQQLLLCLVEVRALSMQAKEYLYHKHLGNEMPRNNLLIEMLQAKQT
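Material: Transient Gal4-SF-1 LBD reporter, CHO-K1 | Input: 4,000 cells/well | Dosing: One dose, 10 µM compound, 1% DMSO | Incubation: 20 h compound treatment, 37 °C | Detection: SteadyLite luciferase luminescence | Evaluation: Percent activation relative to DMSO median and mock-transfected background | Benchmarks: DMSO-treated SF-1-transfected cells as negative, DMSO-treated mock-transfected cells lacking SF-1 as background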
RORA act – activators of human nuclear receptor RORA | P35398 | CHO-K1 Gal4-RORA LBD luciferase reporter, luminescence; percent increase over mock-subtracted basal signal | activation, % at 10 µM | 1.5% of 65,000 active | AID 560;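 active = activation above the mean of all tested compounds plus 3 SD, cut at about 49% in these data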;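 note: 0% = DMSO-treated RORA cells and 100% = added signal equal to DMSO minus mock-transfected cells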
M1 ag – activates the M1 muscarinic receptor; B-score at 10 µM; 3% of 64,000 active; CHO-M1 cells, Fluo-4 calcium fluorescence, agonist mode; stronger effect = higher value;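 active = fluorescence rise, raw or as B-score row- and column-corrected plate score, outside the 99.7% band of its plate's samples, either direction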
mHtt clearance – mutant huntingtin protein clearance; HeLa Exon1htt(103Q)mCFP, aggregate imaging; zero = plate's median compound well; inhibition, % at 1.5 µM; 0.42% of 47,000 active; AID 853;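 active = inhibition of aggregate fluorescence above about 70%, also judged a hit by eye on the cell image, limit read from the data, passing the limit was not always enough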;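 note: cells exposed to compound for three days before fixation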
D1 mod confirm – confirmation of human D1 dopamine receptor allosteric modulators; 88% of 2,200 active; luminescence at 10 µM; HEK293 D1 CRE-luciferase, dopamine EC30 potentiation; stronger effect = higher value; shares compounds with D1 mod; AID 642;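 active = luminescence in either of two replicates above the same-plate mean plus 3 SD of the low-dose dopamine control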
D1 ag no DA – activates D1 CRE-luciferase signal without dopamine present | shares compounds with D1 mod | HEK293 D1 CRE-luciferase, luminescence, no dopamine; stronger effect = higher value | luminescence at 10 µM | 0.8% of 1,900 active | AID 646; in the data active = luminescence above about 3900
Isoprot counter – counter-screen for D1 modulators: isoproterenol response in HEK293 cells; HEK293 D1 CRE-luciferase, isoproterenol EC30 counter-screen; calls only at 10 µM; AID 647; shares compounds with D1 mod; 63% of 2,200 active;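 active = luminescence in either replicate above plate mean of wells with a partly effective reference agonist dose plus 3 SD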;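 note: isoproterenol raises cAMP through native beta-adrenoceptor Gs so signal bypasses D1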
The depositor's hits bear a star; i = inactive; nt = no result given; + = active, no number.

SMILES	D1 mod	M1 antag	SF1 activator	RORA act	M1 ag	mHtt clearance	D1 mod confirm	D1 ag no DA	Isoprot counter
O=c1c2cc(Cl)ccc2[nH]c(=S)n1Cc1ccco1	2.83*	-0.598	-7.4	4.7	0.937	7.4	9744*	1436	i
COc1ccc(C2=Nn3c(nnc3-c3cccnc3)SC2)cc1	5.55*	0.00625	-0.3	-11.3	0.0918	nt	10056*	1736	+
Nc1nc(SCC(=O)OCc2ccccc2)[nH]c(=O)c1NC(=O)c1ccco1	3.19*	0.0283	7.8	-15.7	0.462	nt	6284*	1856	i
COc1ccc(OC)c(-n2c(SCC(=O)NCc3ccco3)nnc2-c2c[nH]c3ccccc23)c1	-1.46	0.217	5.2	-23.3	0.0695	65.0	nt	nt	nt
CCOC(=O)c1nn(-c2ccccc2)c(C#N)c1NC(=O)c1nn(CC)cc1Br	4.28*	0.36	1.1	-10.6	0.582	21.4	8684*	nt	+
CCCc1nc(N)c(C#N)c(N)c1C#N	18.7*	0.69	7.5	-9.3	0.157	nt	17760*	1744	+
Cc1ccc(N2C(=O)C3ON(c4ccccc4)C(c4ccncc4)C3C2=O)cc1 (configuration not stated)	nt	0.0662	-10.0	3.8	0.749	2.0	nt	nt	nt
C1CCC(c2nn3c(-c4n[nH]c5c4CCC5)nnc3s2)CC1	6.32*	0.0433	-8.4	7.3	-0.158	7.9	15420*	1752	i
CN(C)S(=O)(=O)c1cccc(C(=O)NCc2ccco2)c1	0.789	0.475	-2.0	-7.5	0.346	0.0	nt	nt	nt
C=C(C)COc1ccc(-c2ncncc2Oc2ccc(OC)cc2)c(O)c1	-1.78	-0.0759	22.6	5.5	-1.25	nt	nt	nt	nt
COc1ccc(CCN(Cc2cc3cc(C)ccc3[nH]c2=O)C(=O)N2CCCC2)cc1OC	9.11*	0.497	13.1	9.7	1.01	nt	13088*	1584	+
COc1ccc(-c2c3c(=O)n(C)c(=O)n(C)c3cn2C2CCCCC2)cc1	7.67*	-0.196	-9.9	2.1	1.25	nt	15660*	1992	+
CCC(C)(C)NC(=O)C(OC(=O)c1cc2sccc2n1C)c1ccc(OC)cc1 (configuration not stated)	-0.503	0.0212	6.8	-19.5	-0.701	12.7	nt	nt	nt
O=C1C(Cl)=C(N2CCN(Cc3ccccc3)CC2)C(=O)N1c1ccccc1	0.277	-0.0772	-17.6	-9.4	-1.36	-31.6	nt	nt	nt
CCCCCCNc1cc2n(c(=O)n1)CCc1cc(OC)c(OC)cc1-2	3.15*	-0.82	-1.7	14.3	2.16	63.3	13732*	1896	+
CCOc1ccc2nc(NC(=O)c3ccc(S(=O)(=O)N4CCOCC4)cc3)sc2c1	-0.877	0.0934	-1.6	17.4	-0.205	-33.6	nt	nt	nt
CC(=O)n1nc(-c2cccnc2)nc1N	nt	0.218	2.5	2.5	-0.161	3.8	nt	nt	nt
Cc1nc(N2CCC(C(N)=O)CC2)c2nnn(Cc3ccccc3)c2n1	3.21*	0.212	-8.3	14.0	0.000212	nt	6740*	1504	i
CCOC(=O)CSc1nc2ccccc2c(=O)n1CC1CCCO1 (configuration not stated)	nt	-0.59	-19.4	-21.9	-0.019	15.8	nt	nt	nt
COc1ccc(OC)c(NC(=O)CSc2nc3ccccc3c(=O)n2CCNC(C)=O)c1	9.72*	0.242	10.9	-18.3	0.835	nt	9716*	1560	i
CCOc1ccc2nc(Nc3nc4c(c(=O)[nH]3)CCC4)nc(C)c2c1	0.0608	0.245	37.3	1.1	0.291	nt	nt	nt	nt
O=C(NCc1cccs1)C1CC(c2ccccc2O)=NO1 (configuration not stated)	2.84*	-0.134	21.9	16.6	-0.00675	nt	6344*	1416	i
CCCCOc1nc(N)nc(-c2ccccc2)n1	14.5*	0.15	4.5	-21.1	0.976	7.6	19712*	1784	+
CCn1c2ccccc2c2nnc(SCC(=O)OCN3C(=O)c4ccccc4C3=O)nc21	-0.0167	-0.548	-7.9	-7.8	0.929	-8.4	nt	nt	nt
